This note sets out measurements from ChEMBL document CHEMBL4043092, “Neuroprotective and Antineuroinflammatory Effects of Hydroxyl-Functionalized Stilbenes and 2-Arylbenzo[b]furans” (J Med Chem, 2017).

Assay [1] deals with Cortical neurone. Nature of the assay: Neuroprotective activity against fibril amyloid beta (25 to 35)-induced cell death in Sprague-Dawley rat 5 day old neonatal primary cortical neurons assessed as cell death at maximum non toxic concentration pretreated for 2 hrs followed by 10 uM fibril amyloid beta (25 to 35) addition measured after 48 hrs by MTT assay (reference value: 39.20 +/- 0.88%). It counts as functional. In short, it runs like this:
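Rat cortical neurons from pups, papain-dissociated, cytosine arabinoside (5 μM, 1 day) to remove non-neuronal cells, used at DIV5. Vehicle 0.1% DMSO or compound pretreatment before fAβ25–35 (aged 1 week at 37 °C). Viability by MTT reduction: 0.5 mg/mL for 1 h, formazan dissolved in DMSO, OD600. Mean ± SD of three independent experiments.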

For assay [2], the system named is Cortical neurone. Nature of the assay: Neuroprotective activity against glutamate-induced cell death in Sprague-Dawley rat 10 days old neonatal primary cortical neurons assessed as cell death at maximum non toxic concentration pretreated for 2 hrs followed by 30 uM glutamate addition measured after 24 hrs by MTT assay (reference value: 41.22 +/- 3.40%). Type of assay: functional. (Tetrazolium assays rely on reduction of a dye to a coloured formazan, in cell work by metabolically active cells.)

A short description of assay [3]: Anti-inflammatory activity in Sprague-Dawley rat primary mixed glial cells assessed as inhibition of LPS-induced NO production at 50 uM pretreated for 2 hrs followed by LPS addition measured after 48 hrs by Griess assay (reference value: 100%). Type of assay: functional, Primary glial cell. Details: scale not given: the % may be the effect or the level left. A general note: Griess reagent forms a coloured azo dye with nitrite.

The test system of assay [4] is Cortical neurone. Put plainly: Neuroprotective activity against fibril amyloid beta (25 to 35)-induced cell death in Sprague-Dawley rat 5 days old neonatal primary cortical neurons assessed as increase in cell viability pretreated for 2 hrs followed by 10 uM fibril amyloid beta (25 to 35) addition measured after 48 hrs by MTT assay. Type of assay: functional, cell-based. In short, it runs like this:
(§1)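 Cortical neurons pretreated 2 h with vehicle (0.1% DMSO) or compound at maximum nontoxic concentration. Then exposed at DIV5 to fibrillar Aβ25–35 (10 μM, 48 h) or at DIV10 to glutamate (30 μM, 24 h). MTT 0.5 mg/mL for 1 h, formazan dissolved in DMSO, OD read at 600 nm. Mean ± SD of three independent experiments.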

The test system of assay [5] is Cortical neurone. Nature of the assay: Neuroprotective activity against glutamate-induced cell death in Sprague-Dawley rat 10 days old neonatal primary cortical neurons assessed as increase in cell viability pretreated for 2 hrs followed by 30 uM glutamate addition measured after 24 hrs by MTT assay. It counts as functional, cell-based. In short, it runs like this: as §1

Assay [6] is described as follows: Anti-inflammatory activity in Sprague-Dawley rat primary mixed glial cells assessed as inhibition of LPS-induced NO production pretreated for 2 hrs followed by LPS addition measured after 48 hrs by Griess assay. It counts as functional, cell-based. As to conditions: Glial cell. In short, it runs like this:
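Mixed cortical glia kept 3 days in DMEM/F12 with 10% FBS, medium changed, 4 more days, then 9 days in Neurobasal/B27 (16 days total). Cultures activated 2 days after medium refresh with 100 ng/mL LPS for 48 h, with compound at maximum nontoxic concentration. Medium nitrite read by Griess reagent at 540 nm against NaNO2 standard. Mean ± SD, three independent experiments.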

Assay [7] in a line: Antioxidant activity assessed as ABTS radical cation scavenging activity by measuring trolox equivalents by spectrophotometric analysis. It counts as functional.

Turning to `COc1cc(/C=C/c2ccc3c(c2)OCO3)cc(OC)c1OC`, the Activity in the assay with Cortical neurone [1] was determined as 45.46%; in the assay on Cortical neurone [2], 36.43%; in assay [3] it was 83.73%.
Broadly, the EC50 is the concentration at which the effect is half-maximal. As for `COc1cc(Br)cc(/C=C/c2ccc3c(c2)OCO3)c1O`, the Activity was determined as 45.74% in the assay on Cortical neurone [1], 45.69% with Cortical neurone [2] and 48.79% in assay [3]. Besides, the EC50 with Cortical neurone [4] was greater than 10 µM; in the assay with Cortical neurone [5], greater than 20 µM; in assay [6], 84.8 µM.
With `CCOC(=O)/C=C/c1cc2c(cc1/C=C/c1cc(OC)c(OC)c(OC)c1)OCO2`, the Activity is recorded as 41.76% in the assay with Cortical neurone [1], 43.95% in the assay with Cortical neurone [2] and 127.76% in assay [3].
`COc1ccc(Br)c2cc(-c3ccc4c(c3)OCO4)oc12`: the Activity in the assay on Cortical neurone [1] stood at 43.98%; in the assay with Cortical neurone [2] it was 46.84%; in assay [3], 202.71%.
As to `COc1cccc(/C=C/c2ccc3c(c2)OCO3)c1O`, the Activity in the assay on Cortical neurone [1] was 46.98%; in the assay with Cortical neurone [2] it was 38.42%; in assay [3] it was 101%.
With `CCOC(=O)/C=C/c1cc(/C=C/c2ccc3c(c2)OCO3)c(O)c(OC)c1`, the results for the Activity (in the assay with Cortical neurone [1]; in the assay with Cortical neurone [2]; in assay [3]) were 39.08%, 41.26% and 139.87%, respectively.
Take `COc1ccc(/C=C/c2cc(Br)cc(OC)c2O)cc1OC`: the Activity is 41.5% with Cortical neurone [1], 42.09% with Cortical neurone [2] and 88.34% in assay [3].
On to `CCOC(=O)/C=C/c1cc(O)c(O)cc1-c1cc2cccc(O)c2o1`, for which the Activity was 31.58% in the assay with Cortical neurone [1], 43.5% in the assay on Cortical neurone [2], 38.13% in assay [3] and 0.2 mMequiv in assay [7]. In addition, the EC50 in the assay with Cortical neurone [4] is greater than 50 µM; with Cortical neurone [5], greater than 50 µM; in assay [6] it was 82.5 µM.
In the case of `COc1ccc(/C=C/c2cc(C=O)cc(OC)c2O)cc1OC`, the results for the Activity (in the assay on Cortical neurone [1]; in the assay on Cortical neurone [2]; in assay [3]) were 48.16%, 37.02% and 27.99%, respectively. The EC50 is greater than 50 µM with Cortical neurone [4], greater than 50 µM in the assay with Cortical neurone [5] and 43 µM in assay [6].
With `CCOC(=O)/C=C/c1cc(OC)c(OC)cc1/C=C/c1ccccc1O`, the Activity in the assay on Cortical neurone [1] is 36.56%; in the assay with Cortical neurone [2], 43.3%; in assay [3] it was 73.27%.
`CCOC(=O)/C=C/c1cc2c(cc1/C=C/c1cccc(OC)c1O)OCO2`: the Activity is listed as 41.57% in the assay with Cortical neurone [1], 41.64% with Cortical neurone [2] and 75.33% in assay [3].
Turning to `CCOC(=O)/C=C/c1cc(OC)c(OC)cc1/C=C/c1cccc(OC)c1O`, the Activity with Cortical neurone [1] is listed as 41.24%; in the assay with Cortical neurone [2], 42.73%; in assay [3], 89.35%.
On the same counts, the results for `COc1cc(Br)c(/C=C/c2cccc(OC)c2O)cc1OC` are 39.67%, 42.89% and 102.71%.
Consider `CCOC(=O)/C=C/c1cccc(/C=C/c2cc(O)c(O)c(O)c2)c1`, for which the Activity was 41.19% in the assay with Cortical neurone [1], 42.05% with Cortical neurone [2] and 26.02% in assay [3]. The results for the EC50 (in the assay with Cortical neurone [4]; in the assay with Cortical neurone [5]; in assay [6]) were greater than 50 µM, greater than 50 µM and 48.9 µM, respectively.
`Oc1ccc(-c2cc3cc(Br)cc(O)c3o2)cc1`: the Activity is on record as 30.1% in the assay on Cortical neurone [1], 33.02% with Cortical neurone [2] and 101.84% in assay [3].
`Oc1cc(-c2cc3cc(Br)cc(O)c3o2)cc(O)c1O`: the figures for the Activity (in the assay on Cortical neurone [1]; with Cortical neurone [2]; in assay [3]) were 45.8%, 43.67% and 106.67%, respectively.
As to `CCOC(=O)/C=C/c1cc2c(cc1/C=C/c1ccc(OC)cc1)OCO2`, the values for the Activity (in the assay with Cortical neurone [1]; with Cortical neurone [2]; in assay [3]) were 41.62%, 37.28% and 74.88%, respectively.
Take `CCOC(=O)/C=C/c1ccc(OC)c(O)c1/C=C/c1ccc2c(c1)OCO2`: the Activity in the assay on Cortical neurone [1] is 38.17%; in the assay with Cortical neurone [2], 49.21%; in assay [3], 70.98%. Also, the EC50 in the assay with Cortical neurone [4] was greater than 50 µM; with Cortical neurone [5] it was greater than 50 µM; in assay [6], 67 µM.
Take `O=C(O)/C=C/c1ccc(O)c2c1C=Cc1cc(O)c(O)cc1O2` [TOURNEFOLIC ACID B]: the Activity in the assay with Cortical neurone [1] was 24.66%; in the assay on Cortical neurone [2], 42.43%; in assay [3], 98.77%; in assay [7] it was 1.27 mMequiv. In addition, the concentration for a half-maximal effect (EC50) in the assay on Cortical neurone [4] amounted to 35.7 µM.
As to `CCOC(=O)/C=C/c1cccc(/C=C/c2cc(OC)c(OC)c(OC)c2)c1`, the Activity came out at 35.98% in the assay with Cortical neurone [1], 43.29% in the assay with Cortical neurone [2] and 75.6% in assay [3].
As for `CCOC(=O)/C=C/c1cc(OC)c(OC)cc1/C=C/c1cc(OC)c(OC)c(OC)c1`, the Activity in the assay on Cortical neurone [1] came to 41.59%; in the assay on Cortical neurone [2] it was 39.47%; in assay [3], 123.48%.
For `CCOC(=O)/C=C/c1ccc(/C=C/c2cc(OC)c(OC)c(OC)c2)cc1`, the Activity in the assay on Cortical neurone [1] came out at 44.43%; in the assay on Cortical neurone [2], 44.56%; in assay [3], 91.44%.
On the same counts, the results for `CCOC(=O)/C=C/c1c(/C=C/c2ccc(OC)cc2)cc(OC)c(OC)c1OC` are 36.93%, 41.07% and 59.11%.
As to `COc1cc(/C=C/c2ccccc2O)c(Br)c(OC)c1OC`, the Activity was 37.67% in the assay with Cortical neurone [1], 47.1% in the assay on Cortical neurone [2] and 105.48% in assay [3].
In the case of `COC(=O)/C=C/c1ccc(O)c2c1C=Cc1cc(O)c(O)cc1O2`, the Activity in the assay with Cortical neurone [1] came to 40.12%; in the assay with Cortical neurone [2], 20.38%; in assay [3], 99.63%; in assay [7], 1.48 mMequiv. In the assay with Cortical neurone [5], the EC50 is greater than 50 µM.
For `COc1cccc(/C=C/c2ccc3c(c2)OCO3)c1OC`, the Activity in the assay on Cortical neurone [1] is 38.18%; in the assay on Cortical neurone [2], 44.02%; in assay [3] it was 95.92%.
With `COc1cc(Br)c(/C=C/c2cc(Br)cc(OC)c2O)cc1OC`, the Activity in the assay with Cortical neurone [1] is reported as 38.78%; in the assay with Cortical neurone [2], 41.17%; in assay [3] it was 94.57%.
In the same order, the values of `COc1ccc(/C=C/c2ccc3c(c2)OCO3)cc1O` are 43.51%, 30.94% and 81.35%.
Consider `Oc1cc(-c2cc3ccccc3o2)c(Br)c(O)c1O`, for which the Activity with Cortical neurone [1] was 42.34%; with Cortical neurone [2], 41.89%; in assay [3], 24.92%; in assay [7] it was 0.97 mMequiv. Also, the EC50 in the assay with Cortical neurone [4] is greater than 20 µM; with Cortical neurone [5], greater than 20 µM; in assay [6], 39.2 µM.
For the compound `CCOC(=O)/C=C/c1ccc(OC)c(O)c1/C=C/c1ccc(OC)c(OC)c1`, the Activity with Cortical neurone [1] was determined as 38.07%; with Cortical neurone [2] it was 44.3%; in assay [3], 106.26%.
For `CCOC(=O)/C=C/c1ccc(OC)c(O)c1/C=C/c1cc(OC)c(OC)c(OC)c1`, the Activity in the assay with Cortical neurone [1] came to 42.53%; in the assay with Cortical neurone [2] it was 43.06%; in assay [3] it was 114.19%.
